ChEMBL document CHEMBL1155020, “Trithiocarbonates as a novel class of HDAC inhibitors: SAR studies, isoenzyme selectivity, and pharmacological profiles” (J Med Chem, 2008)
Calls of active or inactive are those of the source. No cut-off for these calls is given here.

Tests used:
[1] = target: T1, Histone deacetylase (Homo sapiens) (UniProt Q13547+O15379+Q9UBN7+Q92769+Q9UQL6+Q8WUI4+Q9BY41+Q96DB2+P56524+Q9UKV0+Q969S8); experiment: Inhibition of HDAC in human RKO cells assessed as induction of histone H3 lysine 1 to 20 hyperacetylation at 1 to 10 uM after 24 hrs by Western blotting; assay type: cell-based
In short: (§1)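 RKO cells were treated for 24 h with compound at 1, 3 and 10 µM. Lysates were run on SDS-PAGE and Western blots probed for histone H3 S10 phosphorylation and histone H3 K1-20 acetylation, with β-actin reprobe as control.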

[2] = target: Histone deacetylase; experiment: Inhibition of nuclear HDAC isolated from human HeLa cells; assay type: cell-based
[3] = target: Histone deacetylase; experiment: Inhibition of HDAC in human HeLa cells assessed as induction of histone H3 hyperacetylation after 24 hrs; assay type: cell-based
[4] = tested on: HeLa; experiment: Cytotoxicity against human HeLa cells after 72 hrs by alamar blue assay; assay type: functional, cell-based
In short: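 HeLa cells were seeded at densities allowing growth through 72 h of compound exposure at 37 °C, 5% CO2. Viability was read by Alamar Blue (resazurin) reduction. Replicate assays were averaged, and IC50 was taken from concentration-effect curves.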

[5] = target: T1, Histone deacetylase (Homo sapiens); experiment: Inhibition of HDAC in human RKO cells assessed as induction of histone H3 serine 10 phosphorylation at 1 to 10 uM after 24 hrs by Western blotting; assay type: cell-based; in short: as §1
[6] = target: T2, Histone deacetylase 1 (Homo sapiens, UniProt Q13547); experiment: Inhibition of recombinant HDAC1 expressed in HEK293 cells; assay type: cell-based
T2 sequence (Q13547 whole entry): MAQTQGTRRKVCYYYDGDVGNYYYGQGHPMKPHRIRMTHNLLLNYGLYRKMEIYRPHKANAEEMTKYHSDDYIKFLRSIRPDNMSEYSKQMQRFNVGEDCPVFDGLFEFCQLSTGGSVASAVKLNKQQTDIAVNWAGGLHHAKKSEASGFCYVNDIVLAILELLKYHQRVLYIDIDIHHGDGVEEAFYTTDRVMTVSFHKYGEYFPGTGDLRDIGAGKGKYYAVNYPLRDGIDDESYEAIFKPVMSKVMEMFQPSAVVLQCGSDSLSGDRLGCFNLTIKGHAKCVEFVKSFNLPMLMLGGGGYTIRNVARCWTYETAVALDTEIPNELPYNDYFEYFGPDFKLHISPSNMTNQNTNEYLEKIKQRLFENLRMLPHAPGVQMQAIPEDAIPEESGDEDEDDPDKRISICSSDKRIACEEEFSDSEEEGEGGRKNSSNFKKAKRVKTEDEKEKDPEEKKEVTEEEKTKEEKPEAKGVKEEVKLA

[7] = target: Histone deacetylase; experiment: Inhibition of HDAC in human HeLa cells; assay type: cell-based
[8] = target: T3, Protein deacetylase HDAC6 (Homo sapiens, UniProt Q9UBN7); experiment: Inhibition of recombinant HDAC6 expressed in HEK293 cells; assay type: cell-based
T3 sequence (Q9UBN7 whole entry): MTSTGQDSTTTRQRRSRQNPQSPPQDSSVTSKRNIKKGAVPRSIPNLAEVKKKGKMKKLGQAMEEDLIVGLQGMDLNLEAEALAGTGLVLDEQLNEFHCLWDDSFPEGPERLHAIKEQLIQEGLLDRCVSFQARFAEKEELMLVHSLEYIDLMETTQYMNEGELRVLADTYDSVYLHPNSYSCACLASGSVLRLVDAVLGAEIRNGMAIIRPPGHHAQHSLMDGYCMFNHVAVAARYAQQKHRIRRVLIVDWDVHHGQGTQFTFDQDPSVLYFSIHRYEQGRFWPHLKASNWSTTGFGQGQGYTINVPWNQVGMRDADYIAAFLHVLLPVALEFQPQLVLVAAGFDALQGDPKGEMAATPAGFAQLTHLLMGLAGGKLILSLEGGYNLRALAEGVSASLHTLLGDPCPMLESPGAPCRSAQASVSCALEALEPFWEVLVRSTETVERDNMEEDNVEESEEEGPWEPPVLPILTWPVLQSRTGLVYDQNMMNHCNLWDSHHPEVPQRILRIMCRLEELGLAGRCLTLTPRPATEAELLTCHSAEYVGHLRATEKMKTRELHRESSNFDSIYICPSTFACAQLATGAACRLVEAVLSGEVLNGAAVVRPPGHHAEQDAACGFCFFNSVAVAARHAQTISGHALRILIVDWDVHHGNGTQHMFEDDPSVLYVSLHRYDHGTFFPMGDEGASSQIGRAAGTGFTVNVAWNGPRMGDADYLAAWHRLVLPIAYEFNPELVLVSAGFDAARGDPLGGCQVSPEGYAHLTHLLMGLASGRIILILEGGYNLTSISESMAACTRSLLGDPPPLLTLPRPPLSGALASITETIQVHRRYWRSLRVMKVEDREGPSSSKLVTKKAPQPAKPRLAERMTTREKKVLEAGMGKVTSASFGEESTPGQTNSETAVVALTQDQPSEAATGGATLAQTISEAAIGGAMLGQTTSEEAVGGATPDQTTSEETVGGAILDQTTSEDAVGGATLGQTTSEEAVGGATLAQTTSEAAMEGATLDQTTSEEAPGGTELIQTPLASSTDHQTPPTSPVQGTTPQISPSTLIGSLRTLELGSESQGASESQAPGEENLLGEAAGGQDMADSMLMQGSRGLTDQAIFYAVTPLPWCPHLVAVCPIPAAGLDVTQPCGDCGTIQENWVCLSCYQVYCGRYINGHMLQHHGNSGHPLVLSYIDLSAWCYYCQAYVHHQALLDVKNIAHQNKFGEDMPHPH

[9] = tested on: RKO; experiment: Induction of apoptosis in human RKO cells at 10 uM after 24 hrs by flow cytometry
[10] = tested on: RKO; experiment: Cytotoxicity against arrested non proliferative human RKO cells after 24 hrs; assay type: functional, cell-based; settings: in the assay text read “after 72 hrs” for “after 24 hrs”
In short: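 Alamar Blue (resazurin) read-out of metabolic activity. RKO p21waf1 transfectant cells were arrested by inducing p21waf1 with 10 µM ponasterone A for 24 h, then seeded at 2 × 10^4 cells/well and treated with compound. IC50 was taken from the concentration-effect curve.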

[11] = tested on: RKO; experiment: Induction of apoptosis in human RKO cells assessed as accumulation at subG1 phase by flow cytometry; assay type: functional, cell-based
In short: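 RKO cells were seeded at 5 × 10^5 per 10 cm dish and grown for 24 h in log phase. They were then exposed to compound at 1 and 10 µM for 24 h. Flow cytometry assigned cells to subG1 (apoptosis), G1 (2N), S and G2/M (4N).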

[12] = target: T4, Protein deacetylase HDAC6 (Homo sapiens) (UniProt Q9UBN7); experiment: Inhibition of recombinant HDAC6 expressed in HEK293 cells at 32 uM; assay type: cell-based
T4 sequence (whole entry): T3 sequence (Q9UBN7 whole entry)

[13] = target: T1, Histone deacetylase (Homo sapiens); experiment: Inhibition of HDAC in human HeLa cells at 32 uM; assay type: cell-based
In short: (§2)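 HeLa cells were seeded at 5 × 10^3/well, grown for 24 h, and exposed to compound for 3 h. Cell-permeable Boc-K(Ac)-AMC was added for a further 3 h. Lysis/developer buffer containing trypsin and 10 µM TSA followed, with 3 h incubation. AMC fluorescence was read at ex 355/em 460 nm, and % inhibition was given at the stated concentration.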

[14] = target: T2, Histone deacetylase 1; experiment: Inhibition of recombinant HDAC1 expressed in HEK293 cells at 32 uM; assay type: cell-based
[15] = target: T1, Histone deacetylase (Homo sapiens); experiment: Inhibition of nuclear HDAC isolated from human HeLa cells at 32 uM; assay type: cell-free
[16] = target: T3, Protein deacetylase HDAC6; experiment: Inhibition of recombinant HDAC6 expressed in HEK293 cells using variable substrate concentration by Lineweaver-Burke plot; assay type: cell-based
In short: (§3)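 Inhibitor was used at 1/4, 1/2, 1, 2 and 4 times the IC50-derived concentration. Ki was obtained from Lineweaver-Burk plots, with y-axis intersection indicating substrate competition.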

[17] = target: T2, Histone deacetylase 1; experiment: Inhibition of recombinant HDAC1 expressed in HEK293 cells using variable substrate concentration by Lineweaver-Burke plot; assay type: cell-based; in short: as §3
[18] = target: T1, Histone deacetylase (Homo sapiens); experiment: Inhibition of HDAC in human HeLa cells at 50 uM; assay type: cell-based; in short: as §2
[19] = target: T4, Protein deacetylase HDAC6 (Homo sapiens); experiment: Inhibition of HDAC6 in human A549 NSCLC cells assessed as induction of alpha-tubulin hyperacetylation at 10 uM after 24 hrs by Western blotting; assay type: cell-based
In short: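 A549 NSCLC cells were exposed to compound for 24 h and lysed. Western blots were probed for acetylated α-tubulin and acetylated histone H3 K1-20, then reprobed with histone H3 and α-tubulin antibodies as controls.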

[20] = target: T2, Histone deacetylase 1; experiment: Inhibition of recombinant HDAC1 expressed in HEK293 cells at 30 uM; assay type: cell-based
[21] = tested on: HeLa; experiment: Cytotoxicity against human HeLa cells at 50 uM after 72 hrs by alamar blue assay; assay type: functional
[22] = target: T1, Histone deacetylase (Homo sapiens); experiment: Inhibition of HDAC in human HeLa cells assessed as induction of p21waf1 at 50 uM after 24 hrs by Western blotting; assay type: cell-based
In short: (§4)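 HeLa cells were treated with compound at 5 and 50 µM for 24 h, then lysed in Tris pH 8 RIPA-type buffer. Equal protein amounts were separated by SDS-PAGE and blotted to PVDF. Blots were probed for acetylated histone H3 K1-20 and p21waf1, then reprobed for β-actin as loading control.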

[23] = target: T1, Histone deacetylase (Homo sapiens); experiment: Inhibition of HDAC in human HeLa cells assessed as induction of histone H3 hyperacetylation at 50 uM after 24 hrs by Western blotting; assay type: cell-based; in short: as §4
[24] = target: T1, Histone deacetylase (Homo sapiens); experiment: Inhibition of nuclear HDAC isolated from human HeLa cells at 30 uM; assay type: cell-free

| Structure (SMILES) | IC50 [2] | IC50 [4] | IC50 [6] | IC50 [7] | IC50 [8] | further results |
| --- | --- | --- | --- | --- | --- | --- |
| CCSC(=S)SCC(=O)c1ccc(CC(=O)NCc2ccccc2)s1 | 0.038 µM | 0.71 µM | 762 nM | 9.84 µM | 250 nM | Activity [1]: Active; EC50 [3]: 2.4 µM; Activity [5]: Active |
| CCOC(=S)SCC(=O)c1ccc(NC(C)=O)cc1 | 0.386 µM | 3.61 µM | 536 nM | 26.2 µM | 90 nM | Activity [1]: Active; EC50 [3]: 2.9 µM; Activity [5]: Active; Activity [9]: Active |
| CCSC(=S)SCC(=O)c1ccc(C)cc1 | 0.375 µM |  | 6990 nM | 81.2 µM | 1250 nM | Activity [10]: Active; EC50 [3]: 4.8 µM; Activity [11]: Active; Activity [9]: Active |
| COc1ccc(C(=O)CSC(=S)N2CCOCC2)cc1 |  |  |  |  |  | inhibition [12]: -2%; inhibition [13]: 0%; inhibition [14]: 0%; inhibition [15]: 2% |
| CCSC(=S)SCC(=O)c1ccn(S(=O)(=O)c2ccccc2)c1 |  |  |  |  |  | Ki [16]: 140 nM |
| CCSC(=S)SCC(=O)c1ccc(CC(=O)NCCOc2ccccc2)s1 | 0.018 µM | 5.78 µM | 385 nM | 0.624 µM | 204 nM | Ki [17]: 460 nM |
| CCSC(=S)OCC(=O)c1ccc(OC)cc1 |  | 2.99 µM |  |  |  | inhibition [12]: 16%; inhibition [18]: 28%; inhibition [14]: 6%; inhibition [15]: 16% |
| CCSC(=S)SCC(=O)c1ccc(-c2ccc(CNc3cnc4ccccc4c3)cn2)s1 | 0.008 µM | 2.7 µM | 555 nM | 0.683 µM | 438 nM | EC50 [3]: 4.8 µM; Activity [9]: Active |
| CCSC(=S)SCC(=O)c1cccc(NC(=O)c2ccccc2)c1 | 0.12 µM | 8.23 µM | 1220 nM | 0.964 µM | 65 nM | Activity [19]: Active; Ki [16]: 110 nM |
| CCSC(=S)SCC(=O)c1ccc(C(=O)Nc2ccc(Cl)cc2)cc1 | 0.079 µM |  |  |  | 1450 nM | inhibition [20]: 1%; inhibition at 50 µM [21]: 0% |
| CCSC(=S)NCC(=O)c1ccc(OC)cc1 |  |  |  |  |  | inhibition [12]: -8%; inhibition at 50 µM [21]: 26%; inhibition [15]: -3% |
| CCSC(=S)SCC(=O)c1cccc(S(=O)(=O)Nc2ccc(OC)cc2)c1 | 0.015 µM | 5.17 µM | 530 nM | 2.77 µM | 519 nM |  |
| CCSC(=S)SCC(=O)c1ccc(NC(C)=O)cc1 | 0.318 µM | 1.46 µM | 1680 nM | 0.857 µM | 180 nM |  |
| CCSC(=S)SCC(=O)c1ccc(NC(=O)c2ccccc2)cc1 | 0.074 µM | 15.8 µM | 10400 nM | 7.46 µM | 175 nM |  |
| CCSC(=S)SCC(=O)c1cccc(C(=O)NCc2ccccc2)c1 | 0.049 µM | 13.1 µM | 672 nM | 0.533 µM | 195 nM |  |
| CCSC(=S)SCC(=O)c1cccc(S(=O)(=O)Nc2ccc3c(c2)OCO3)c1 | 0.014 µM | 9.18 µM | 501 nM | 1.86 µM | 431 nM | Activity [22]: Active; Activity [23]: Active |
| CCNC(=S)NCC(=O)c1ccc(OC)cc1 |  | 5.81 µM |  |  |  | inhibition [24]: -6% |
| CCSC(=S)SCC(=O)c1ccc(CC(=O)Nc2ccc(OC)cc2)s1 | 0.01 µM | 6.61 µM | 251 nM | 7.53 µM | 116 nM | EC50 [3]: 0.76 µM |
| CCSC(=S)SCC(=O)c1cccc(S(=O)(=O)N(C)c2ccc(OC)cc2)c1 | 0.11 µM |  | 5330 nM |  | 2040 nM | inhibition at 50 µM [21]: 43% |
